According to ChEMBL document CHEMBL1145382, “Novel ergopeptides as dual ligands for adenosine and dopamine receptors” (J Med Chem, 2007):
Active and inactive are the calls of the source. No cut-off for these calls is given here.

Legend:
[1] = molecular target: T1, Adenosine receptor A2a (Homo sapiens, UniProt P29274); assay: Displacement of [3H]CGS 21680 from adenosine A2A receptor in lamb striatum membrane at 50 uM after 2 hrs; format: cell membranes; details: Ovis aries, target entry is the homologue from another species
Method in brief: (§1)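 Single-concentration screen at 50 µM ergopeptide on lamb striatal membranes (0.5 mg protein/mL), 22 °C, 50 mM Tris-HCl pH 7.4. Radioligands: [3H]SCH 23390 1.2 nM (D1), [3H]YM 09151-2 0.9 nM (D2), [3H]R-PIA 2.2 nM (A1, with MgCl2 and ADA), [3H]CGS 21680 20.1 nM (A2A, with MgCl2 and ADA). Specific binding displaced, after filtration and scintillation counting.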

[2] = molecular target: T1, Adenosine receptor A2a; assay: Agonist activity at adenosine A2A receptor in SH-SY5Y cells assessed as CGS-induced intracellular cAMP production at 50 uM; format: functional, cell-based
Method in brief: (§2)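 SH-SY5Y neuroblastoma cells, endogenous A2AR, stably carrying human D2LR. Serum-starved 12-16 h, in HBSS with 50 µM zardaverine for 10 min, then 50 µM ergopeptide, alone or with the A2AR agonist CGS. 35 min total incubation. cAMP by competitive enzyme immunoassay. Three to six determinations, Student's t test.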

[3] = molecular target: T1, Adenosine receptor A2a; assay: Displacement of [3H]CGS 21680 from adenosine A2A receptor in lamb striatum membrane after 2 hrs; format: cell membranes, Ovis aries; details: target entry is the homologue from another species
Method in brief: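 Lamb striatal membranes (0.5 mg protein/mL), 22 °C, 50 mM Tris-HCl pH 7.4, with increasing ergopeptide concentrations. Conditions per receptor: D1 1.2 nM [3H]SCH 23390, 1 mM dopamine nonspecific. D2 0.9 nM [3H]YM 09151-2, 100 µM raclopride nonspecific. A1 2.2 nM [3H]R-PIA, 10 mM MgCl2, 0.2 U/mL ADA, 50 µM R-PIA nonspecific. A2A 20.1 nM [3H]CGS 21680, 10 mM MgCl2, 2 U/mL ADA, 1 mM CGS 21680 nonspecific. Filtration, scintillation counting. KD by nonlinear one- or two-site fit. Three to six determinations.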

[4] = molecular target: T2, Adenosine receptor A1 (Homo sapiens) (UniProt P30542); assay: Displacement of [3H]R-PIA from adenosine A1 receptor in lamb striatum membrane at 50 uM after 1 hr; format: cell membranes; details: Ovis aries, target entry is the homologue from another species; method in brief: as §1
T2 sequence (whole entry): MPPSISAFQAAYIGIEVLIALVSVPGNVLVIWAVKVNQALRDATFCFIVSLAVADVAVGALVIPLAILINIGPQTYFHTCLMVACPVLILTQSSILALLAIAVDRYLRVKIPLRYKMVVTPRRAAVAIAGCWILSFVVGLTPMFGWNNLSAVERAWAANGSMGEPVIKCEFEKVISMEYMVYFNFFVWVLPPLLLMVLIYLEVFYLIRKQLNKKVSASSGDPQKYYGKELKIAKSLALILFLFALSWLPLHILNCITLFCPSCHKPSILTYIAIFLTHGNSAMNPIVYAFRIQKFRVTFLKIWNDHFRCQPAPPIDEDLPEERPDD

[5] = molecular target: D(2) dopamine receptor (Homo sapiens) (UniProt P14416); assay: Displacement of [3H]YM 09151-2 from dopamine D2 receptor in lamb striatum membrane at 50 uM after 2 hrs; format: cell membranes; details: Ovis aries, target entry is the homologue from another species; method in brief: as §1
[6] = molecular target: D(1A) dopamine receptor (Homo sapiens) (UniProt P21728); assay: Agonist activity at dopamine D1 receptor transfected in mouse L(tk-) cells assessed as stimulation of cAMP levels; format: functional, cell-based
Method in brief: (§3)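 Mouse Ltk- fibroblasts cotransfected with human A1R and D1R, serum-starved 12-16 h. In HBSS with 50 µM zardaverine, then 50 µM ergopeptide, with or without 20 nM SKF or 50 µM SCH. 35 min total incubation. cAMP by competitive enzyme immunoassay. Three to six determinations, t test.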

[7] = molecular target: D(2) dopamine receptor (Homo sapiens) (UniProt P14416); assay: Antagonist activity at dopamine D2 receptor in SH-SY5Y cells assessed as effect on forskolin-activated intracellular cAMP production at 50 uM; format: functional, cell-based
Method in brief: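 SH-SY5Y cells expressing human D2LR, preincubated 5-10 min at 22 °C with 5 µM ZM to block A2AR. Then 50 µM zardaverine, 10 µM forskolin, and 50 µM ergopeptide, with or without 150 nM quinpirole or 50 µM raclopride. 35 min total. cAMP by enzyme immunoassay. Three to six determinations, t test.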

[8] = molecular target: D(1A) dopamine receptor (Homo sapiens) (UniProt P21728); assay: Displacement of [3H]SCH 23390 from dopamine D1 receptor in lamb striatum membrane at 50 uM after 1 hr; format: cell membranes; details: Ovis aries, target entry is the homologue from another species; method in brief: as §1
[9] = molecular target: T2, Adenosine receptor A1 (Homo sapiens); assay: Agonist activity at adenosine A1 receptor transfected in mouse L(tk-) cells assessed as decrease in forskolin-induced cAMP levels; format: functional, cell-based
Method in brief: (§4)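 Mouse Ltk- fibroblasts cotransfected with human A1R and D1R, preincubated 5-10 min at 22 °C with 50 µM SCH to block D1R. Then 50 µM zardaverine, 10 µM forskolin, and 50 µM ergopeptide, with or without 20 nM R-PIA or 50 µM DPCPX. 35 min total. cAMP by enzyme immunoassay. Three to six determinations.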

[10] = molecular target: T1, Adenosine receptor A2a; assay: Antagonist activity at adenosine A2A receptor in SH-SY5Y cells assessed as CGS-induced intracellular cAMP production at 50 uM; format: functional, cell-based; method in brief: as §2
[11] = molecular target: D(1A) dopamine receptor (Homo sapiens) (UniProt P21728); assay: Antagonist activity at dopamine D1 receptor transfected in mouse L(tk-) cells assessed as inhibition of SKF-induced stimulation of forskolin-induced cAMP levels; format: functional, cell-based; method in brief: as §3
[12] = molecular target: T2, Adenosine receptor A1 (Homo sapiens); assay: Antagonist activity at adenosine A1 receptor transfected in mouse L(tk-) cells assessed as inhibition of R-PIA-induced decrease in forskolin-induced cAMP levels; format: functional, cell-based; method in brief: as §4

Chain of D(1A) dopamine receptor (Homo sapiens) (P21728 whole entry): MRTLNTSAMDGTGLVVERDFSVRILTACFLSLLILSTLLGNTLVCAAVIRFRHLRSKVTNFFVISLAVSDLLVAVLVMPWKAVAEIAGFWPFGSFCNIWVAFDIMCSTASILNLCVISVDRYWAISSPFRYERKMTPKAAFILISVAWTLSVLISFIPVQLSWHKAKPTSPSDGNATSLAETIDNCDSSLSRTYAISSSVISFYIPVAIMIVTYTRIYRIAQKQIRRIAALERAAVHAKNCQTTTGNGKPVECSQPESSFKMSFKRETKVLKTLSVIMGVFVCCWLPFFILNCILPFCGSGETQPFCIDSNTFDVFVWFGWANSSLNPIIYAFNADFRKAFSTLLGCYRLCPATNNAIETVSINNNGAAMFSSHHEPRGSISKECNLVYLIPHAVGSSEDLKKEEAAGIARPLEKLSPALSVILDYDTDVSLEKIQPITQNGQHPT
T1 sequence (P29274 whole entry): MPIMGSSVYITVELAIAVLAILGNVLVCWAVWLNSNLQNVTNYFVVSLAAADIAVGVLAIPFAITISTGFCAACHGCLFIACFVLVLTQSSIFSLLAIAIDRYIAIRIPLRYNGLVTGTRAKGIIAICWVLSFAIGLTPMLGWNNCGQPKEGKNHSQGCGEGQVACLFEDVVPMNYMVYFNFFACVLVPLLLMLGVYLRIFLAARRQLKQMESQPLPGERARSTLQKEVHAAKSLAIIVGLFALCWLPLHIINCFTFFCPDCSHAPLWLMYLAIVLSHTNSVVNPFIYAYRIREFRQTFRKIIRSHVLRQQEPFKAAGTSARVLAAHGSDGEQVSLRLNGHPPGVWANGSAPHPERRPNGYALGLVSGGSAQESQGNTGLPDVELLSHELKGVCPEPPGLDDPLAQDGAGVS
Chain of D(2) dopamine receptor (Homo sapiens) (P14416 whole entry): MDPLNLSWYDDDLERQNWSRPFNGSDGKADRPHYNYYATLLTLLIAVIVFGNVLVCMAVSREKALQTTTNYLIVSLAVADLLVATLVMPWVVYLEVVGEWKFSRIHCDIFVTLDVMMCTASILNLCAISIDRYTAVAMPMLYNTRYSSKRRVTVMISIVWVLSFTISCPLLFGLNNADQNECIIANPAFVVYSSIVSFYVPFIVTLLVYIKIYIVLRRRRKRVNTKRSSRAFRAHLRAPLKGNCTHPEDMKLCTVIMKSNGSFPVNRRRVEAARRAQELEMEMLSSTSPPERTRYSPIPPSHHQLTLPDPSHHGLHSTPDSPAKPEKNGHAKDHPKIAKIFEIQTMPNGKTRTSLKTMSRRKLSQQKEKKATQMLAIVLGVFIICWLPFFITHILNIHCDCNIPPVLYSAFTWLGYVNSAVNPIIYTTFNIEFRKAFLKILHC

CC(C)[C@H](NC(=O)[C@@H]1C=C2c3cccc4[nH]cc(c34)C[C@H]2N(C)C1)C(=O)N[C@@H](CCC1CCCCC1)C(=O)N1CCCC(C(N)=O)C1 (some centres not stated)
Activity [1]: < 40%
Activity [2]: inactive
Kd [3]: 50 µM
Activity [4]: < 40%
Activity [5]: < 40%
Activity [6]: Active
Activity [7]: Active
Activity [8]: < 40%
Activity [9]: inactive
Activity [10]: Active
Activity [11]: inactive
Activity [12]: Active
